Thrombin inh: thrombin (human) inhibition | alpha-thrombin, Boc-VPR-AMC fluorogenic substrate cleavage | inhibition, % at 5 µM | 220,000 tested, 0.26% active | AID 1046;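 active = inhibition at or above 40%; inactive = inhibition below 40%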
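signal = AMC fluorescence, 355/460 nm | material = human alpha-thrombin enzyme | control set = enzyme without compound as high, wells lacking enzyme as low | times = reaction at room temperature | read-out basis = percent inhibition scaled between no-compound controls and no-enzyme blanks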
FXIa inh: factor XIa (human) inhibition; P03951; purified FXIa, Boc-Glu-Ala-Arg-AMC fluorogenic substrate; inhibition, % at 5 µM; 220,000 tested, 0.14% active;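 active = inhibition of at least 40%; inactive = inhibition below 40%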;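 note: fluorescence of freed AMC excited at 355 nm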
Target sequence (P03951 19-387 limits assumed): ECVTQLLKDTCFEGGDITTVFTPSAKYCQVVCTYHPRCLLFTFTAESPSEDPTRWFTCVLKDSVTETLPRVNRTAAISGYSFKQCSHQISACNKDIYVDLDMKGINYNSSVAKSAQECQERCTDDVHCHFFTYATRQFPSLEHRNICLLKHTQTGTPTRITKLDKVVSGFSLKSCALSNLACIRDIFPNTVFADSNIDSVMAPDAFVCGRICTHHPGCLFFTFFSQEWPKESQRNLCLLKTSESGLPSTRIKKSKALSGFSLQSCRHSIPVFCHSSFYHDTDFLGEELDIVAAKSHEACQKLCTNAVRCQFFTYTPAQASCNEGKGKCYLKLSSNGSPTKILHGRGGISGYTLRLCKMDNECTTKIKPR
Target sequence (P03951 388-625 limits assumed): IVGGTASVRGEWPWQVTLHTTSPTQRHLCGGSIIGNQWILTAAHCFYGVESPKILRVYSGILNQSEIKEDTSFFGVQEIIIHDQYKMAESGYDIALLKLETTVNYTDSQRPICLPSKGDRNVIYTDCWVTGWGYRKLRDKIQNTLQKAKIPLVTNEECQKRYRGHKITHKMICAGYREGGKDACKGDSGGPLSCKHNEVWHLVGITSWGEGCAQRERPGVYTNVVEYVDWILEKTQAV
hK5 inh: kallikrein 5 (human) inhibition. inhibition, % at 5 µM. Q9Y337. recombinant hK5, fluorogenic AMC substrate cleavage. 210,000 tested, 0.59% active;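 active = inhibition of 40% or more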
FXIIa inh: blocks human coagulation factor XIIa protease activity | P00748 | purified FXIIa, Boc-QGR-AMC fluorogenic substrate, 2 h | inhibition, % at 5 µM | 220,000 tested, 0.3% active | AID 800; in the data active = inhibition above about 40%
m-calpain inh: inhibitors of pig calpain II; AID 1236; inhibition, % at 16 µM; purified calpain II, fluorogenic peptide substrate, 30 min; 220,000 tested, 0.37% active;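 active = inhibition above about 50%, limit read from the data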
Hits are given with their value; i = inactive; nt = not tested or not shown. In the library only some 1.4% were active in any assay of this set; here they are far more common.

SMILES | Thrombin inh | FXIa inh | hK5 inh | FXIIa inh | m-calpain inh
CCCNC(=O)Cn1nc(C(F)(F)F)cc1C | i | i | i | i | i
Cc1ccc2nc(NC(=O)CSCC(=O)OCC(=O)c3ccccc3)sc2c1 | 93 | i | i | i | i
CS(=O)(=O)N(CC(=O)Nc1ccc2c(c1)OCCO2)Cc1ccc(Cl)cc1 | i | i | 48 | i | i
CC1Cn2c(nnc2-c2cc3ccccc3cc2O)S1 (stereo unspecified) | i | i | 44.1 | i | i
Cc1ccc(N2C(=O)CCC2(C(N)=O)c2ccccc2)cc1 (stereo unspecified) | i | i | i | i | i
N/C(=N\OC(=O)c1ccc(Cl)c(Cl)c1)c1cccnc1 | i | i | i | i | i
CCOC(=O)N1CCc2c(sc3c2c(=O)n(Cc2ccccc2)c(=O)n3CC(=O)NCCOC)C1 | i | i | i | i | 58
O=C(N/N=C/c1cccc([N+](=O)[O-])c1)C1COc2ccccc2O1 (stereo unspecified) | i | i | i | i | i
Fc1ccc(C(CNC(=S)NC2CCCCC2)N2CCOCC2)cc1 (stereo unspecified) | i | i | i | i | i
Cc1ccc(S(=O)(=O)NC(CC(C)C)C(=O)NCc2ccco2)cc1 (stereo unspecified) | i | i | 45 | i | i
COc1ccc(Nc2nc(OC)nc(N3CCOCC3)n2)cc1 | i | i | i | i | i
Cc1cc(/C=C\c2ccccc2)nc2ccccc12 | i | i | 50 | i | i
CN1CCN(C(CNS(=O)(=O)c2ccc(Cl)cc2)c2cccnc2)CC1 (stereo unspecified) | i | i | 42 | i | i
CC(C)c1ccccc1NC(=S)NN(Cc1ccccc1)c1ccccc1 | i | i | i | i | 50.5
O=C(CCc1ccc(O)cc1)N/N=C/c1coc2ccccc2c1=O | 58.3 | i | i | i | i
COc1ccc2nc(C)cc(C(=O)O)c2c1 | i | i | i | i | i
CCC(C)[C@H](NC(=O)Nc1ccc(C(C)=O)cc1)C(=O)OC (stereo partly specified) | i | i | i | 44 | i
NC(=O)C1CC(=O)N(c2ccc(OCc3c(Cl)cccc3Cl)cc2)C1 (stereo unspecified) | i | i | i | i | i
CCOc1cc(S(=O)(=O)NCc2ccc(OC)cc2)c(OCC)cc1-n1cnnn1 | 69 | i | 46 | i | i
O=C(Cn1nc(-c2ccc3c(c2)OCCO3)ccc1=O)Nc1cccc(NC(=O)c2ccccn2)c1 | i | i | i | i | 62.2
CCNC(=O)CSc1nc2ccccc2c(=O)n1-c1cccc(OC)c1 | i | i | i | i | i
COC1CCCN(Cc2cn(C)nc2-c2ccc(Oc3ccccc3)cc2)C1 (stereo unspecified) | i | i | nt | i | i
COC(=O)c1nc(NC(=O)C(C)(C)C)n[nH]1 | 56 | i | i | i | i
O=C(CCOc1ccccc1)Nc1ccc(S(=O)(=O)N2CCCC2)cc1 | i | i | i | i | 56.9
COc1cccc2cc(C(=O)NCCc3c[nH]c4ccccc34)c(=O)oc12 | i | i | i | i | i
SMILES | Thrombin inh | FXIa inh | hK5 inh | FXIIa inh | m-calpain inh
O=c1c2ccccc2nc2n1CCC2 | i | i | 59.8 | i | i
CC(C)C[C@H](NC(=O)c1nc[nH]c1C(=O)N[C@@H](CCCCNC(=O)OC(C)(C)C)C(=O)OC(C)(C)C)C(=O)OC(C)(C)C | i | i | i | i | i
COc1cccc(N2C(=O)CC(NNc3nc4ccccc4s3)C2=O)c1 (stereo unspecified) | i | i | 40.3 | i | i
COc1ccc(C2c3cc(OC)c(OC)cc3CCN2S(C)(=O)=O)cc1OC (stereo unspecified) | i | i | i | 46.3 | i
Nn1c(Cc2cccc3ccccc23)nnc1SCCOc1ccc(F)cc1 | i | i | i | 40.8 | i
Cc1nnc(SCC(=O)Nc2ccc(Cl)cn2)s1 | i | i | i | i | i
COc1cc(C2Nc3cccc4cccc(c34)N2)cc(OC)c1O | i | i | i | i | i
COc1ccc(/C=C/c2cc(C(=O)O)c3ccccc3n2)cc1 | i | i | i | i | i
CN(C)c1ccc(/C=C(\C#N)C(=O)NCc2ccco2)cc1 | i | i | i | i | i
N#CC(c1ccc(Cl)cc1)N1CCOCC1 (stereo unspecified) | i | i | i | i | i
C=CCSc1nc(C)cc(C(=O)OCC)c1C#N | i | i | i | i | i
Oc1ccc(C2Nc3cccc4cccc(c34)N2)c(O)c1 | 66.9 | i | 57.0 | i | i
CSCc1nc2scc(-c3ccccc3)c2c(=O)[nH]1 | 41 | i | i | i | i
CC1(C)C(=O)Nc2ccccc2N1C(=O)COc1cccnc1[N+](=O)[O-] | i | i | i | i | i
Cn1c(N)c(C(=O)COC(=O)C2CCN(S(=O)(=O)c3cccs3)CC2)c(=O)n(C)c1=O | i | i | i | i | i
O=C(COC(=O)c1ccc(F)c(S(=O)(=O)N2CCCCC2)c1)NCc1ccc(F)cc1 | i | i | i | i | i
CS(=O)(=O)N(Cc1ccco1)CC(O)Cn1c2ccccc2c2ccccc21 (stereo unspecified) | i | i | 44 | i | i
CCN(CC)S(=O)(=O)c1ccc(C(=O)N(c2ccccc2)C2C=CS(=O)(=O)C2)cc1 (stereo unspecified) | i | i | i | i | i
C=CCn1c(CCCNC(=O)c2ccccc2OC)nc2ccccc21 | i | i | i | i | 81.3
CN(CCc1cnn(C)c1)Cc1cn[nH]c1-c1ccc(-c2ccccc2)cc1 | i | i | i | i | i
C[C@@H](NC(=O)c1nc[nH]c1C(=O)N[C@@H](CCCCNC(=O)OC(C)(C)C)C(=O)OC(C)(C)C)c1ccccc1 | i | i | i | i | 61
O=c1oc(-c2ccco2)nc2ccccc12 | i | i | 44 | i | i
CC(C)(C)OC(=O)NCCCC[C@H](NC(=O)c1[nH]cnc1C(=O)Nc1ccccc1)C(=O)OC(C)(C)C | i | i | i | i | i
N/C(=N\S(=O)(=O)c1ccccc1)c1ccc([N+](=O)[O-])cc1 | 48 | i | i | i | i
CC(C)Cn1c(N)c(C(=O)COC(=O)c2ccc3c(c2)OCCO3)c(=O)n(C)c1=O | i | i | i | i | i
SMILES | Thrombin inh | FXIa inh | hK5 inh | FXIIa inh | m-calpain inh
CCCCc1ccc(NC(=O)c2ccc(N(C)S(C)(=O)=O)cc2)cc1 | i | i | i | i | i
O=C(Cn1c(=O)n(-c2ccccc2)c(=O)n1CC(=O)N1CCCCC1)N1CCCCC1 | i | i | i | i | 50
COc1cc2c(cc1OC)CN(C(=O)c1sc(-c3cnccn3)nc1C)CC2 | i | i | i | i | i
COc1ccc(NC(=O)CSc2nc3ccccc3c(=O)n2CCCN2CCCCC2)c(OC)c1 | i | i | 48.7 | i | i
COC(=O)c1ccccc1NC(=O)C(C)c1ccc([N+](=O)[O-])cc1 (stereo unspecified) | i | i | i | i | i
COc1cc(/C=N/n2cnnc2)ccc1OC(=O)c1cccnc1 | i | i | i | 42.3 | i
O=[N+]([O-])c1cccc(C=Nc2cc3c(cc2Br)OCCO3)c1 | i | i | 51 | i | i
O=C(Nc1ccc(F)cc1)C1CCN(c2nnnn2-c2ccccc2)CC1 | i | i | i | i | i
CCOC(=O)c1cc([N+](=O)[O-])sc1N | i | i | i | i | i

Source: PubChem BioAssay
